SMILES strings stand for the structures.

The nature of series [1]: Selectivity ratio of CC50 to IC50 for promastigote stage of Leishmania amazonensis WHOM/BR/75/JOSEFA. Also on record: reference not given here.
Series [2] deals with Trypanosoma cruzi. In words: Antitrypanosomal activity against epimastigote stage of Trypanosoma cruzi Y after 96 hrs by hemocytometry. Format: functional, organism-based. A digest of the protocol: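 Log-phase parasites (promastigotes 3-day, Warren's medium + 10% FBS, 25°C; epimastigotes 4-day, LIT + 10% FBS, 28°C) seeded at 1 × 10^6 cells/mL with compound (0.1-100 µM; DMSO ≤1%). Promastigotes read at 72 h, epimastigotes at 96 h, by hemocytometer counting. IC50 by nonlinear regression.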

Series [3] has as its system Trypanosoma cruzi. Put plainly: Antitrypanosomal activity against trypomastigote stage of Trypanosoma cruzi Y infected in monkey LLC-MK2 cells after 96 hrs by Pizzi-Brener method. Format: functional, organism-based.
Series [4] has as its system Trypanosoma cruzi. Put plainly: Antitrypanosomal activity against amastigote stage of Trypanosoma cruzi Y infected in monkey LLC-MK2 cells after 96 hrs by Geimsa staining-based light microscopy. The settings on record: LLC-MK2, 96 h. It counts as functional, organism-based. A digest of the protocol:
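LLCMK2 monolayers (2.5 x 10^5 cells/mL, 24 h, 37 °C, 5% CO2) infected with trypomastigotes at 10 per host cell for 24 h, washed, treated with compound (0.1 to 50 μM) 96 h. Methanol-fixed, Giemsa-stained, 200 cells counted; survival index (% infected × amastigotes/cell); IC50 by nonlinear regression.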

Series [5] in a line: Selectivity ratio of CC50 for monkey LLC-MK2 cells to IC50 for epimastigote stage of epimastigote stage of Trypanosoma cruzi Y.
A short description of series [6]: Selectivity ratio of CC50 for mouse J774A1 cells to IC50 for promastigote stage of Leishmania amazonensis WHOM/BR/75/JOSEFA. It counts as ADME, cell-based, J774.A1. The settings on record: read-out: Ratio CC50/IC50.
The nature of series [7]: Selectivity ratio of CC50 for monkey LLC-MK2 cells to IC50 for amastigote stage of Trypanosoma cruzi Y. Format: ADME, cell-based. The settings on record: read-out: Ratio CC50/IC50.
Series [8] in a line: Selectivity ratio of CC50 for monkey LLC-MK2 cells to IC50 for epimastigote stage of epimastigote stage of Trypanosoma cruzi Y. Format: ADME, cell-based. The settings on record: read-out: Ratio CC50/IC50.
The test system of series [9] is Leishmania amazonensis. In words: Antileishmanial activity against promastigote stage of Leishmania amazonensis WHOM/BR/75/JOSEFA after 72 hrs by hemocytometry. Format: functional, organism-based.
In series [10] the test system is Leishmania amazonensis. Put plainly: Antileishmanial activity against amastigote stage of Leishmania amazonensis WHOM/BR/75/JOSEFA infected in BALB/c mouse peritoneal macrophages after 72 hrs by Geimsa staining-based light microscopy. Format: functional, organism-based.
Series [11] in a line: Selectivity ratio of CC50 for monkey LLC-MK2 cells to EC50 for trypomastigote stage of Trypanosoma cruzi Y. Format: ADME, cell-based. The settings on record: read-out: Ratio CC50/EC50.
Series [12] in a line: Selectivity ratio of CC50 for BALB/c mouse peritoneal macrophages to IC50 for amastigote stage of Leishmania amazonensis WHOM/BR/75/JOSEFA.
Series [13] relates to Trypanosoma cruzi. In words: Antitrypanosomal activity against amastigote stage of Trypanosoma cruzi.
For series [14], the system named is Trypanosoma cruzi. Put plainly: Antitrypanosomal activity against trypomastigote stage of Trypanosoma cruzi Y infected in monkey LLC-MK2 cells after 24 hrs by Pizzi-Brener method. Format: functional, organism-based. The settings on record: LLC-MK2, 24 h. A digest of the protocol: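 Trypomastigotes harvested from infected LLCMK2 culture supernatant, 1 × 10^7 cells/mL with compound (0.1-50 µM), 24 h at 37°C, 5% CO2. Viability by motility (Pizzi–Brener); EC50 by nonlinear regression.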

For the compound `COc1ccc(-c2nc3ccccc3nc2-c2ccc(OC)cc2)cc1`, the selectivity ratio in series [1] was found to be 19.7; in series [5], 9; in [6], 19.7; in [7] it was 38.4; in series [8], 9. In addition, the values for the IC50 with Trypanosoma cruzi [2], with Trypanosoma cruzi [4] and with Leishmania amazonensis [9] were 36.6 µM, 8.6 µM and 30 µM, respectively. Moreover, the EC50 (commonly the concentration that produces a half-maximal response) with Trypanosoma cruzi [3] was more than 100 µM.

For the compound `COc1ccc2nc(Cl)c([S+](C)[O-])nc2c1` (configuration not stated), the selectivity ratio amounted to 27.8 in [1]; 4.4 in series [11]; 39.2 in series [5]; 27.8 in [6]; 39.2 in series [8]. Also, the IC50 (as a rule, the concentration that gives 50% inhibition) in the series on Leishmania amazonensis [10] came out at 4.6 µM; in the series on Trypanosoma cruzi [2] it was 0.5 µM; with Leishmania amazonensis [9] it was 0.8 µM. Moreover, the midpoint of the response in the series on Trypanosoma cruzi [3], the EC50, lay at 4.2 µM. Further, the “Ratio CC50/IC50” value in [12] is on record as 4.9.

Take `C[S+]([O-])c1nc2ccc(Cl)cc2nc1Cl` (configuration not stated): the selectivity ratio came out at 108 in series [1]; 2.9 in series [11]; 54.2 in [5]; 108 in [6]; 54.2 in series [8]. Further, the IC50 was 1.5 µM with Leishmania amazonensis [10], 0.1 µM in the series with Trypanosoma cruzi [2] and 0.1 µM in the series with Leishmania amazonensis [9]. For the same compound, in the series with Trypanosoma cruzi [3], the response was half-maximal at 1.7 µM (EC50). For the same compound, the “Ratio CC50/IC50” value in series [12] is 9.

As for `CS(=O)(=O)c1nc2ccccc2nc1Cl`, the selectivity ratio in series [1] worked out at 14.4; in series [11] it was 7.3; in series [5] it was 70.1; in series [6], 14.4; in [8], 70.1. Further, the values for the IC50 in the series with Trypanosoma cruzi [2], in the series with Trypanosoma cruzi [4] and in the series with Leishmania amazonensis [9] were 0.6 µM, more than 15 µM and 1.6 µM, respectively. In the series on Trypanosoma cruzi [3], the EC50 came to 6.4 µM.

Take `CS(=O)(=O)c1nc2ccc(Br)cc2nc1Cl`: the selectivity ratio in series [1] was determined as 71.8; in series [11] it was 7; in [5] it was 49.6; in [6], 71.8; in series [7] it was 1.1; in [8], 49.6. Moreover, the IC50 in the series with Leishmania amazonensis [10] is 1.4 µM; in the series on Trypanosoma cruzi [2], 0.3 µM; with Trypanosoma cruzi [4] it was 13.5 µM; with Leishmania amazonensis [9], 0.2 µM. The EC50 in the series with Trypanosoma cruzi [3] came to 1.8 µM. Moreover, the “Ratio CC50/IC50” value in series [12] is 9.9.

For `CS(=O)(=O)c1nc2ccc(Cl)cc2nc1Cl`, the selectivity ratio was 66 in series [1]; 4.1 in [11]; 25.9 in series [5]; 66 in [6]; 0.9 in series [7]; 25.9 in [8]. In addition, the IC50 in the series with Leishmania amazonensis [10] was found to be 3.1 µM; in the series on Trypanosoma cruzi [2] it was 0.3 µM; in the series with Trypanosoma cruzi [4] it was 8.6 µM; in the series on Leishmania amazonensis [9] it was 0.2 µM. The response in the series with Trypanosoma cruzi [3] was half-maximal at 6.9 µM (EC50). For the same compound, the “Ratio CC50/IC50” value in series [12] is 4.3.

Consider `CCCCNc1nc2ccc(OC)cc2nc1S(C)(=O)=O`, for which the selectivity ratio in series [1] stood at 17.1; in [11], 10; in series [5], 108; in series [6], 17.1; in series [7], 27.3; in [8] it was 108. Further, the IC50 with Leishmania amazonensis [10] was determined as 12.9 µM; with Trypanosoma cruzi [2] it was 3.6 µM; in the series with Trypanosoma cruzi [4], 14.3 µM; in the series with Leishmania amazonensis [9], 2.5 µM. In addition, in the series on Trypanosoma cruzi [3], the EC50 came to 39.2 µM. Moreover, in series [12], the “Ratio CC50/IC50” value turned out to be 3.3.

For `COc1ccc2nc(NCCO)c(S(C)(=O)=O)nc2c1`, the selectivity ratio amounted to 13.3 in [1]; 2 in series [11]; 25.2 in [5]; 13.3 in [6]; 1.8 in series [7]; 25.2 in series [8]. The IC50 was 17.3 µM with Leishmania amazonensis [10], 2.9 µM in the series with Trypanosoma cruzi [2], 40.5 µM in the series on Trypanosoma cruzi [4] and 2.9 µM with Leishmania amazonensis [9]. The compound also registered an EC50 with Trypanosoma cruzi [3] of 35.7 µM. Moreover, the “Ratio CC50/IC50” value in series [12] was determined as 2.2.

Regarding `COc1ccc2nc(NC3CCCCC3)c(S(C)(=O)=O)nc2c1`, the selectivity ratio in [1] amounted to 18.1; in series [11], 1.6; in series [5] it was 20.8; in series [6], 18.1; in [8], 20.8. The half-maximal inhibitory concentration (IC50) was 20.2 µM with Leishmania amazonensis [10], 2.2 µM in the series with Trypanosoma cruzi [2], more than 25 µM in the series with Trypanosoma cruzi [4] and 2.9 µM with Leishmania amazonensis [9]. The EC50 in the series with Trypanosoma cruzi [3] was 27.7 µM. In series [12], the “Ratio CC50/IC50” value is 2.6.

With `CCCCNc1nc2cc(Br)ccc2nc1S(C)(=O)=O`, the selectivity ratio in series [1] worked out at 28.3; in series [11], 17.8; in series [5], 43.7; in series [6], 28.3; in series [8], 43.7. For the same compound, the values for the IC50 in the series on Trypanosoma cruzi [2], with Trypanosoma cruzi [4] and with Leishmania amazonensis [9] were 2.3 µM, more than 25 µM and 1.6 µM, respectively. The compound also showed an EC50 in the series on Trypanosoma cruzi [3] of 5.6 µM.

For `CS(=O)(=O)c1nc2ccc(Br)cc2nc1NCCO`, the selectivity ratio in [1] is 40.3; in series [11] it was 0.7; in [5], 3.4; in series [6], 40.3; in series [7], 0.8; in series [8], 3.4. The values for the IC50 in the series on Trypanosoma cruzi [2], with Trypanosoma cruzi [4] and in the series on Leishmania amazonensis [9] were 1.6 µM, 7.4 µM and 0.8 µM, respectively. In addition, the EC50 in the series on Trypanosoma cruzi [3] came to 8.2 µM.

Take `COc1ccc2nc(NCC(C)C)c(S(C)(=O)=O)nc2c1`: the selectivity ratio in series [1] amounted to 22.8; in [11], 6; in [5], 22.6; in series [6] it was 22.8; in series [7], 4.7; in series [8], 22.6. In addition, the IC50 with Trypanosoma cruzi [2] turned out to be 3.1 µM; with Trypanosoma cruzi [4], 14.9 µM; in the series on Leishmania amazonensis [9], 2.6 µM. Besides, the response with Trypanosoma cruzi [3] was half-maximal at 11.7 µM (EC50).

For the compound `CS(=O)(=O)c1nc2ccc(Cl)cc2nc1NC1CCCCC1`, the selectivity ratio in series [1] came to 15; in series [11] it was 19.6; in series [5], 38.3; in series [6], 15; in [7], 7.9; in series [8], 38.3. The IC50 came out at 2 µM in the series with Trypanosoma cruzi [2], 9.6 µM in the series with Trypanosoma cruzi [4] and 2.2 µM in the series with Leishmania amazonensis [9]. The compound also showed an EC50 in the series with Trypanosoma cruzi [3] of 3.9 µM.

For `COc1ccc2nc(NC3CCCCC3)c([S+](C)[O-])nc2c1` (configuration not stated), the selectivity ratio was 8 in [1]; 7.1 in [11]; 72.8 in series [5]; 8 in series [6]; 19.5 in [7]; 72.8 in series [8]. Moreover, the IC50 in the series with Leishmania amazonensis [10] was determined as 7.3 µM; in the series with Trypanosoma cruzi [2] it was 2.5 µM; in the series on Trypanosoma cruzi [4], 9.3 µM; with Leishmania amazonensis [9], 2.5 µM. Also, the EC50 in the series with Trypanosoma cruzi [3] worked out at 25.4 µM. In addition, in [12], the “Ratio CC50/IC50” value is given as 2.8.

Regarding `C[S+]([O-])c1nc2ccc(Cl)cc2nc1NC1CCCCC1` (configuration not stated), the selectivity ratio stood at 33.8 in series [1]; 6.2 in series [11]; 21.8 in series [5]; 33.8 in [6]; 5.1 in series [7]; 21.8 in [8]. Besides, the IC50 with Trypanosoma cruzi [2] came out at 1.8 µM; with Trypanosoma cruzi [4], 7.7 µM; with Leishmania amazonensis [9] it was 1.9 µM. The midpoint of the response in the series on Trypanosoma cruzi [3], the EC50, lay at 6.3 µM.

In the case of `COc1ccc2nc(Cl)c(NCc3ccccc3)nc2c1`, the selectivity ratio in series [1] was found to be 5.4; in [5] it was 22.2; in series [6], 5.4; in series [8], 22.2. Also, the IC50 with Leishmania amazonensis [10] was 25 µM; in the series with Trypanosoma cruzi [2] it was 15.9 µM; with Trypanosoma cruzi [4] it was more than 20 µM; in the series on Leishmania amazonensis [9], 24.5 µM. The same compound had an EC50 in the series with Trypanosoma cruzi [3] of more than 50 µM. Also, the “Ratio CC50/IC50” value in series [12] worked out at 5.3.

In the series on Leishmania amazonensis [10], `C[C@@H]1[C@H](O)[C@@H](C)/C=C/C=C/C=C/C=C/C=C/C=C/C=C/[C@H](O[C@@H]2O[C@H](C)[C@@H](O)[C@H](N)[C@@H]2O)C[C@@H]2O[C@](O)(C[C@@H](O)C[C@@H](O)[C@H](O)CC[C@@H](O)C[C@@H](O)CC(=O)O[C@H]1C)C[C@H](O)[C@H]2C(=O)O` [AMPHOTERICIN B] came in with an IC50 of 0.4 µM.

For `O=C(Cn1ccnc1[N+](=O)[O-])NCc1ccccc1` [BENZNIDAZOLE], the IC50 was 8.1 µM in the series on Trypanosoma cruzi [2] and 26.1 µM in the series with Trypanosoma cruzi [13]. For the same compound, the EC50 in the series on Trypanosoma cruzi [14] turned out to be 3.4 µM.
